Data from ChEMBL document CHEMBL3286229 (J Med Chem, 2014).
Active and inactive are the calls of the source. The calls are words filed in the database; no cut-off is given here.

Legend:
Mus musculus [1] = test: Anxiolysis activity in ip dosed C57BL/6N mouse assessed as time spent on open arms by elevated plus maze test; type: functional, organism-based
How it was run: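 Male C57BL/6N mice, 3–6 months old, given ip injections 30 min before testing. Vehicle was 0.9% NaCl with 10% DMSO and 3% Tween 80; doses in mg/kg, with saline controls. 5 min on an elevated plus maze (arms 50 × 5 cm, 1 m high, 180 Lux), starting in the centre facing an open arm. Time on open arms scored automatically by video.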

Mus musculus [2] = test: Sedative effect in ip dosed C57BL/6N mouse assessed as reduction in locomotor activity by open field test; type: organism-based; details: in vivo
How it was run: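 Male C57BL/6N mice, 3–6 months old, dosed ip 30 min before testing. Vehicle was 0.9% NaCl with 10% DMSO and 3% Tween 80; doses in mg/kg. Ambulation recorded over 10 min in a 50 × 50 cm box fitted with infrared rearing detection.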

[3] = biological target: Transient receptor potential cation channel subfamily V member 1 (Homo sapiens) (UniProt Q8NER1); test: Activation of TRPV1 (unknown origin) expressed in Xenopus oocytes up to 100 uM; type: cell-based
[4] = biological target: T1, GABA-A receptor; alpha-1/beta-2/gamma-2 (Homo sapiens, UniProt P14867+P18507+P47870); test: Modulation of GABAA alpha1beta2gamma2S receptor (unknown origin) expressed in Xenopus laevis oocytes assessed as potentiation of GABA-induced chloride ion current at holding potential -70 mV by two-microelectrode voltage clamp assay; type: cell-based
T1 sequence (P14867 whole entry): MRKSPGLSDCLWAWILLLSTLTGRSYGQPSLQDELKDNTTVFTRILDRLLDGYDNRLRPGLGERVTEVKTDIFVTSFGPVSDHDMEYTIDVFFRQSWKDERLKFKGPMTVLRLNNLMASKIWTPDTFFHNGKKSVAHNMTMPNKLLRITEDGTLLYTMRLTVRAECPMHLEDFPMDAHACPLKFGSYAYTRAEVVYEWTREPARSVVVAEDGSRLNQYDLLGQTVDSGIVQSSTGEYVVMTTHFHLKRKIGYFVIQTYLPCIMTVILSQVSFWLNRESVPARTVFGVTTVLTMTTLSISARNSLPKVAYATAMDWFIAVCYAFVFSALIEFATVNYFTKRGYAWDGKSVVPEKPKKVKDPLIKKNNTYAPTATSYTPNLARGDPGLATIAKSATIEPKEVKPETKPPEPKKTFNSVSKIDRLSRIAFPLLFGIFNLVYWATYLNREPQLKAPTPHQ
T1 sequence (P47870 whole entry): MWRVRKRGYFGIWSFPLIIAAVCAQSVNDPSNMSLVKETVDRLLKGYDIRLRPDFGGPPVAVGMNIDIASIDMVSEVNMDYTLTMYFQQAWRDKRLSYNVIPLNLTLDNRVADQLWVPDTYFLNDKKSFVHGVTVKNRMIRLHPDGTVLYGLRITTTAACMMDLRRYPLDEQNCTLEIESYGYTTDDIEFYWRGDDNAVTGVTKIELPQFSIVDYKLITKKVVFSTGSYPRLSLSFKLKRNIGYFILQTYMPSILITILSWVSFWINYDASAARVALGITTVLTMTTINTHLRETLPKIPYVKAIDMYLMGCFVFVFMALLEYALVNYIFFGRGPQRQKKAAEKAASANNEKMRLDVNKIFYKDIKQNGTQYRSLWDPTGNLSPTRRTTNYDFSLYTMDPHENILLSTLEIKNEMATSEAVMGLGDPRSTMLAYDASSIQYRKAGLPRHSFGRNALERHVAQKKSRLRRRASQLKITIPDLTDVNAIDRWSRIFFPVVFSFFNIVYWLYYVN
T1 sequence (P18507 whole entry): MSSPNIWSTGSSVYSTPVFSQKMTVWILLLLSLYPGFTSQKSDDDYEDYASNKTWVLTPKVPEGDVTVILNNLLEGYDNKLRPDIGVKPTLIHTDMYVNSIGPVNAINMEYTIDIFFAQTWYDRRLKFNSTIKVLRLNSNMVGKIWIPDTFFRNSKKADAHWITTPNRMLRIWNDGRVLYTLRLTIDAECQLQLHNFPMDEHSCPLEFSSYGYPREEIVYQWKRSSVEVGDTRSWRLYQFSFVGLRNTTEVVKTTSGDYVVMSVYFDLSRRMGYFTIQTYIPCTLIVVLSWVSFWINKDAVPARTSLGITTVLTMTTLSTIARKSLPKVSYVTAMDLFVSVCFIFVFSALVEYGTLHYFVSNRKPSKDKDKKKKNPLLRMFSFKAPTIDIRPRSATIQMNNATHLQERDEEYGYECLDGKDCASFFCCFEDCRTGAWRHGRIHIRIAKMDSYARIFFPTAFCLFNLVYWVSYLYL
How it was run: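 Stage V–VI oocytes injected with α1, β2 and γ2S cRNAs mixed 1:1:10 and kept at 18 °C in modified ND96 (pH 7.4). Two-microelectrode voltage clamp at room temperature, holding potential −70 mV, electrodes with 2 M KCl. Compounds co-applied by fast perfusion with GABA at EC3–7. Washout lasted 1.5 min below 10 μM and 30 min at ≥10 μM. Oocytes with currents >3 μA discarded.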

Transient receptor potential cation channel subfamily V member 1 (Homo sapiens), sequence (Q8NER1 whole entry): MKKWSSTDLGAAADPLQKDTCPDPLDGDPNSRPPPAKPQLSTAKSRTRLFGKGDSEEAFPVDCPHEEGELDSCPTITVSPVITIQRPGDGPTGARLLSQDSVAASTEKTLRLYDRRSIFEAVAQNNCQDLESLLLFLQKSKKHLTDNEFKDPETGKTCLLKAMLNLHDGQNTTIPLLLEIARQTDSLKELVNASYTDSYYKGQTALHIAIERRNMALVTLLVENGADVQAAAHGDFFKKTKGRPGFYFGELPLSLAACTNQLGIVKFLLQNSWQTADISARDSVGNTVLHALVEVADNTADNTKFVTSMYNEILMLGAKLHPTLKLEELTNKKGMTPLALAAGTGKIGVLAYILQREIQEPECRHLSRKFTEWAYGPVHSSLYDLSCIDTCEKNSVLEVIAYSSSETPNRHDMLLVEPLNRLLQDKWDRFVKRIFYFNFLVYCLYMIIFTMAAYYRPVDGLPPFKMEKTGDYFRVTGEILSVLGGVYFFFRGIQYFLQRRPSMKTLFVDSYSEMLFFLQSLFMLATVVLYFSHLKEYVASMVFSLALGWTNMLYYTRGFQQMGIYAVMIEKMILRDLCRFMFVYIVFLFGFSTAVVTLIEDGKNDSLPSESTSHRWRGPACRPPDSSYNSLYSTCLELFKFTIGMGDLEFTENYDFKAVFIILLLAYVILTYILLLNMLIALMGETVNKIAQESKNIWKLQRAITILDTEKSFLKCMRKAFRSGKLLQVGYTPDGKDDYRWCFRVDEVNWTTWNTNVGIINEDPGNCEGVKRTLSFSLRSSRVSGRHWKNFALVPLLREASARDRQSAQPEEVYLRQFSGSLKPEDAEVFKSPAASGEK

SMILES | Activity (Mus musculus [1]) | Activity (Mus musculus [2]) | Activity [3] | EC50 [4]
CCCN(CCC)C(=O)/C=C/C=C/c1ccc2c(c1)OCO2 | Dose-dependent effect | Toxic | inactive | 
O=C(/C=C/C=C/c1ccc2c(c1)OCO2)N1CCCCC1 [PIPERINE] |  |  |  | 52.4 µM
CCCCN(CCCC)C(=O)/C=C/C=C/c1ccc2c(c1)OCO2 |  | Toxic | inactive | 
